Assay results from ChEMBL document CHEMBL1124695, “Brain-specific chemical delivery systems for beta-lactam antibiotics. Synthesis and properties of some dihydropyridine and dihydroiosquinoline derivatives of benzylpenicillin” (J Med Chem, 1989).

What was measured:
[1] = Half life of compound when water is added (0.15u) in pH 7.4 phosphate buffer (0.05 M) at 37 degree C; format: ADME
Summary of the method: (§1)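 Chemical stability: compound added from freshly prepared 8 mM DMSO stock into 0.05 M phosphate buffer (μ = 0.15), pH 7.4, at 37 °C. Samples drawn at intervals and injected directly onto reversed-phase HPLC with UV detection. Buffer pH checked before and after. Disappearance followed first-order kinetics, giving apparent rate constants. Half-life in minutes.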

[2] = Half life of compound (0.15u) in pH 7.4 phosphate buffer (0.05 M) at 37 degree C; format: ADME; summary of the method: as §1
[3] = Stability in aqueous buffer at pH 7.4; format: physicochemical; summary of the method: as §1
[4] = Second order oxidation rate constant determined by using Ferricyanide; format: ADME
Summary of the method: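 Oxidation by ferricyanide under pseudo-first-order conditions, with Fe(CN)6^3- in large excess over the dihydro carrier and pH held constant. Pseudo-first-order rates were measured at several ferricyanide concentrations, and the second-order oxidation rate constant (Ko) was derived from them.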

[5] = Dissociation constant of the compound; format: physicochemical
Homo sapiens [6] = assay: Concentration of compound in human blood tissues after intravenous administration of 2 g dose; format: ADME, organism-based
Homo sapiens [7] = assay: Concentration of compound in human brain tissues after intravenous administration of 2 g dose; format: ADME, organism-based; details: in vivo
[8] = Partition coefficient (logP); format: physicochemical; details: octanol/water

| Compound | half-life [1] [min] | half-life [2] [min] | Ko [4] [M⁻¹ s⁻¹] | other results |
| --- | --- | --- | --- | --- |
| C[n+]1cccc(C(=O)NCC(OC(=O)C2N3C(=O)[C@@H](NC(=O)Cc4ccccc4)[C@H]3SC2(C)C)c2ccccc2)c1.[I-] (stereo partly specified) | 268 | – | – | – |
| CN1C=C(C(=O)NCCOC(=O)C2N3C(=O)[C@@H](NC(=O)Cc4ccccc4)[C@H]3SC2(C)C)c2ccccc2C1 (stereo partly specified) | – | 991 | – | – |
| C[n+]1cc(C(=O)NCCOC(=O)C2N3C(=O)[C@@H](NC(=O)Cc4ccccc4)[C@H]3SC2(C)C)c2ccccc2c1.[I-] (stereo partly specified) | 378 | – | – | – |
| CC1(C)S[C@@H]2[C@H](NC(=O)Cc3ccccc3)C(=O)N2C1C(=O)OCCO (stereo partly specified) | – | 436 | – | k [3]: 0.0016 min⁻¹ |
| CC(CNC(=O)c1ccc[n+](C)c1)OC(=O)C1N2C(=O)[C@@H](NC(=O)Cc3ccccc3)[C@H]2SC1(C)C.[I-] (stereo partly specified) | 364 | – | – | – |
| C[n+]1cccc(C(=O)OCCOC(=O)C2N3C(=O)[C@@H](NC(=O)Cc4ccccc4)[C@H]3SC2(C)C)c1.[I-] (stereo partly specified) | 36.9 | – | – | – |
| C[n+]1cccc(C(=O)NCCOC(=O)C2N3C(=O)[C@@H](NC(=O)Cc4ccccc4)[C@H]3SC2(C)C)c1.[I-] (stereo partly specified) | 196 | – | – | – |
| CN1C=CCC(C(=O)OCOC(=O)C2N3C(=O)[C@@H](NC(=O)Cc4ccccc4)[C@H]3SC2(C)C)=C1 (stereo partly specified) | 136 | 93 | 0.53 | – |
| C[n+]1cccc(C(=O)OCOC(=O)C2N3C(=O)[C@@H](NC(=O)Cc4ccccc4)[C@H]3SC2(C)C)c1.[I-] (stereo partly specified) | 2.7 | – | – | – |
| CN1C=CCC(C(=O)NCC(OC(=O)C2N3C(=O)[C@@H](NC(=O)Cc4ccccc4)[C@H]3SC2(C)C)c2ccccc2)=C1 (stereo partly specified) | – | 35.2 | 15.85 | – |
| CN1C=CCC(C(=O)NCCOC(=O)C2N3C(=O)[C@@H](NC(=O)Cc4ccccc4)[C@H]3SC2(C)C)=C1 (stereo partly specified) | 148 | 12.8 | 26.08 | – |
| CN1C=CCC(C(=O)OCCOC(=O)C2N3C(=O)[C@@H](NC(=O)Cc4ccccc4)[C@H]3SC2(C)C)=C1 (stereo partly specified) | 443 | 116 | 1.552 | – |
| CC(CNC(=O)C1=CN(C)C=CC1)OC(=O)C1N2C(=O)[C@@H](NC(=O)Cc3ccccc3)[C@H]2SC1(C)C (stereo partly specified) | – | 25.8 | 11.94 | – |
| CC1(C)S[C@@H]2[C@H](NC(=O)Cc3ccccc3)C(=O)N2[C@H]1C(=O)O [PENICILLIN G] | – | – | – | pKa [5]: 2.6; Concentration (Homo sapiens [6]): 7.5 µg/mL; Concentration (Homo sapiens [7]): 0.32 µg/mL; logP [8]: 1.76 |
